Active and inactive are the calls of the source. The rule behind the calls is not given here.
Legend:
[1] = test system: Hamster; experiment: Inhibition of human neutrophil elastase-induced lung hemorrhage in hamster at 10 mg/kg, iv administered as bolus dose; assay type: functional; conditions: Cricetinae
Summary of the method: (§1)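 Hamster lung hemorrhage induced by HNE instillation; compound given as iv bolus. One hour after HNE, BALF collected and centrifuged; supernatant absorbance at 414 nm taken as hemorrhage; % inhibition reported.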

[2] = test system: Hamster; experiment: Inhibition of human neutrophil elastase-induced lung hemorrhage in hamster at 30 mg/kg, iv administered as bolus dose; assay type: functional; conditions: Cricetinae; summary of the method: as §1
[3] = test system: Hamster; experiment: Inhibition of human neutrophil elastase-induced lung hemorrhage in hamster at 1 mg/kg/hr, iv administered as infusion; assay type: functional; conditions: Cricetinae
Summary of the method: (§2)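 Hamster lung hemorrhage induced by HNE instillation, with compound delivered by iv infusion over more than 70 min. BALF collected 1 h after HNE and centrifuged; supernatant absorbance at 414 nm used as hemorrhage measure; % inhibition reported.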

[4] = test system: Hamster; experiment: Inhibition of human neutrophil elastase-induced lung hemorrhage in hamster at 3 mg/kg, iv administered as bolus dose; assay type: functional; conditions: Cricetinae; summary of the method: as §1
[5] = test system: Hamster; experiment: Inhibition of human neutrophil elastase-induced lung hemorrhage in hamster at 10 mg/kg/hr, iv administered as infusion; assay type: functional; conditions: Cricetinae; summary of the method: as §2
[6] = test system: Hamster; experiment: Inhibition of human neutrophil elastase-induced lung hemorrhage in hamster at 3 mg/kg/hr, iv administered as infusion; assay type: functional; conditions: Cricetinae; summary of the method: as §2
[7] = test system: Hamster; experiment: Inhibition of human neutrophil elastase-induced lung hemorrhage in iv dosed hamster administered as infusion; assay type: functional, Cricetinae; summary of the method: as §2
[8] = species: Mus musculus; conditions: C3H/HeN, 10 to 100 mg/kg
[9] = test system: Mus musculus; experiment: Toxicity in mouse assessed as overt effects up to 300 mg/kg, iv; assay type: organism-based; set-up: dose 300 mg/kg, route intravenous; conditions: in vivo
[10] = test system: Hamster; experiment: Inhibition of human neutrophil elastase-induced lung hemorrhage in iv dosed hamster administered as bolus dose; assay type: functional; conditions: Cricetinae; summary of the method: as §1
[11] = Aqueous solubility in water; assay type: physicochemical
[12] = test system: Hamster; experiment: Antiinflammatory activity in iv dosed hamster assessed as inhibition of LPS-induced lung edema; assay type: functional, Cricetinae
Summary of the method: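 Hamsters given LPS intratracheally; jugular-vein infusion started immediately after LPS and continued up to 6 h. Whole-lung wet weight measured at 6 h after LPS and corrected for each animal's body weight.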

## Cc1cn(CC(=O)N[C@H](C(=O)N2CCC[C@H]2C(=O)N[C@H](C(=O)c2nc3ccccc3o2)C(C)C)C(C)C)c(=O)n(CC(=O)O)c1=O
[1]
  inhibition in vivo at 10 mg/kg: 70%
[2]
  inhibition in vivo at 30 mg/kg: 92%
[3]
  inhibition in vivo at 1 mg/kg/hr: 33%
[4]
  inhibition in vivo at 3 mg/kg: 39%
[5]
  inhibition in vivo at 10 mg/kg/hr: 56%
[6]
  inhibition in vivo at 3 mg/kg/hr: 38%

## CC(C)[C@H](NC(=O)[C@@H]1CCCN1C(=O)[C@@H](NC(=O)CN1CCC(=O)N(CC(=O)O)C1=O)C(C)C)C(=O)c1nc2ccccc2o1
[1]
  inhibition in vivo at 10 mg/kg: 34%
[4]
  inhibition in vivo at 3 mg/kg: 38%

## CC(C)[C@H](NC(=O)[C@@H]1CCCN1C(=O)[C@@H](NC(=O)CN1C(=O)N(CC(=O)O)C(C)(C)C1=O)C(C)C)C(=O)c1nc2ccccc2o1
[1]
  inhibition in vivo at 10 mg/kg: 59%
[4]
  inhibition in vivo at 3 mg/kg: 20%

## CC(C)[C@H](NC(=O)CN1CCN(CC(=O)O)C1=O)C(=O)N1CCC[C@H]1C(=O)N[C@H](C(=O)C(F)(F)F)C(C)C
[7]
  ED50: 0.42 mg/kg/h
[8]
  inhibition: Active
[9]
  Activity: Non-toxic
[3]
  inhibition in vivo at 1 mg/kg/hr: 45%
[5]
  inhibition in vivo at 10 mg/kg/hr: 97%
[6]
  inhibition in vivo at 3 mg/kg/hr: 84%
[10]
  ED50: 1.2 mg/kg
[11]
  solubility: > 1000 mg/mL
[12]
  MED: 3 mg/kg/h

## CC(C)[C@H](NC(=O)[C@@H]1CCCN1C(=O)[C@@H](NC(=O)COc1ccc(OCC(=O)O)cc1)C(C)C)C(=O)c1nc2ccccc2o1
[1]
  inhibition in vivo at 10 mg/kg: 38%
[2]
  inhibition in vivo at 30 mg/kg: 56%

## CC(C)[C@H](NC(=O)[C@@H]1CCCN1C(=O)[C@@H](NC(=O)CN1C(=O)CN(CC(=O)O)C1=O)C(C)C)C(=O)c1nc2ccccc2o1
[1]
  inhibition in vivo at 10 mg/kg: 72%
[2]
  inhibition in vivo at 30 mg/kg: 81%
[3]
  inhibition in vivo at 1 mg/kg/hr: 39%
[4]
  inhibition in vivo at 3 mg/kg: 37%
[5]
  inhibition in vivo at 10 mg/kg/hr: 53%
[6]
  inhibition in vivo at 3 mg/kg/hr: 57%

## CC(C)[C@H](NC(=O)[C@@H]1CCCN1C(=O)[C@@H](NC(=O)Cn1c(=O)ccn(CC(=O)O)c1=O)C(C)C)C(=O)c1nc2ccccc2o1
[1]
  inhibition in vivo at 10 mg/kg: 47%
[2]
  inhibition in vivo at 30 mg/kg: 94%
[4]
  inhibition in vivo at 3 mg/kg: 34%

## CC(C)[C@H](NC(=O)[C@@H]1CCCN1C(=O)[C@@H](NC(=O)CN1C(=O)N(CC(=O)O)C(=O)C1(C)C)C(C)C)C(=O)c1nc2ccccc2o1
[1]
  inhibition in vivo at 10 mg/kg: 42%
[4]
  inhibition in vivo at 3 mg/kg: 40%

## CC(C)[C@H](NC(=O)[C@@H]1CCCN1C(=O)[C@@H](NC(=O)CN1CCN(CC(=O)O)CC1)C(C)C)C(=O)c1nc2ccccc2o1
[1]
  inhibition in vivo at 10 mg/kg: 70%
[3]
  inhibition in vivo at 1 mg/kg/hr: 34%
[4]
  inhibition in vivo at 3 mg/kg: 44%
[5]
  inhibition in vivo at 10 mg/kg/hr: 87%
[6]
  inhibition in vivo at 3 mg/kg/hr: 48%

## CC(C)[C@H](NC(=O)[C@@H]1CCCN1C(=O)[C@@H](NC(=O)CN1CCN(CC(=O)O)C(=O)C1=O)C(C)C)C(=O)C(=O)NCc1ccccc1
[3]
  inhibition in vivo at 1 mg/kg/hr: 31%
[5]
  inhibition in vivo at 10 mg/kg/hr: 89%
[6]
  inhibition in vivo at 3 mg/kg/hr: 47%

## CC(C)[C@H](NC(=O)[C@@H]1CCCN1C(=O)[C@@H](NC(=O)CN1CC(=O)N(CC(=O)O)C1=O)C(C)C)C(=O)c1nc2ccccc2o1
[1]
  inhibition in vivo at 10 mg/kg: 67%
[2]
  inhibition in vivo at 30 mg/kg: 91%
[3]
  inhibition in vivo at 1 mg/kg/hr: -7%
[4]
  inhibition in vivo at 3 mg/kg: 32%
[5]
  inhibition in vivo at 10 mg/kg/hr: 78%
[6]
  inhibition in vivo at 3 mg/kg/hr: 44%

## CC(C)[C@H](NC(=O)[C@@H]1CCCN1C(=O)[C@@H](NC(=O)CN1CCN(CC(=O)O)C1=O)C(C)C)C(=O)c1nc2ccccc2o1
[1]
  inhibition in vivo at 10 mg/kg: 68%
[3]
  inhibition in vivo at 1 mg/kg/hr: 25%
[4]
  inhibition in vivo at 3 mg/kg: 22%
[5]
  inhibition in vivo at 10 mg/kg/hr: 90%
[6]
  inhibition in vivo at 3 mg/kg/hr: 31%

## COC(=O)C(=O)[C@@H](NC(=O)[C@@H]1CCCN1C(=O)[C@@H](NC(=O)Cn1ccc(=O)n(CC(=O)O)c1=O)C(C)C)C(C)C
[3]
  inhibition in vivo at 1 mg/kg/hr: 32%
[5]
  inhibition in vivo at 10 mg/kg/hr: 94%
[6]
  inhibition in vivo at 3 mg/kg/hr: 43%

## COC(=O)C(=O)[C@@H](NC(=O)[C@@H]1CCCN1C(=O)[C@@H](NC(=O)CN1CCN(CC(=O)O)C(=O)C1=O)C(C)C)C(C)C
[5]
  inhibition in vivo at 10 mg/kg/hr: 94%
[6]
  inhibition in vivo at 3 mg/kg/hr: 48%

## CC(C)[C@H](NC(=O)[C@@H]1CCCN1C(=O)[C@@H](NC(=O)Cn1ccc(=O)n(CC(=O)O)c1=O)C(C)C)C(=O)C(=O)NCc1ccccc1
[3]
  inhibition in vivo at 1 mg/kg/hr: 32%
[5]
  inhibition in vivo at 10 mg/kg/hr: 90%
[6]
  inhibition in vivo at 3 mg/kg/hr: 78%

## CC(C)[C@H](NC(=O)[C@@H]1CCCN1C(=O)[C@@H](NC(=O)CN1CCN(CC(=O)O)C(=O)C1=O)C(C)C)C(=O)c1nc2ccccc2o1
[1]
  inhibition in vivo at 10 mg/kg: 88%
[3]
  inhibition in vivo at 1 mg/kg/hr: 41%
[4]
  inhibition in vivo at 3 mg/kg: 57%
[5]
  inhibition in vivo at 10 mg/kg/hr: 95%
[6]
  inhibition in vivo at 3 mg/kg/hr: 76%

## CC(C)[C@H](NC(=O)[C@@H]1CCCN1C(=O)[C@@H](NC(=O)Cn1ncc(=O)n(CC(=O)O)c1=O)C(C)C)C(=O)c1nc2ccccc2o1
[1]
  inhibition in vivo at 10 mg/kg: 33%
[4]
  inhibition in vivo at 3 mg/kg: 14%

## CC(C)[C@H](NC(=O)[C@@H]1CCCN1C(=O)[C@@H](NC(=O)CN1CC(=O)N(CC(=O)O)CC1=O)C(C)C)C(=O)c1nc2ccccc2o1
[1]
  inhibition in vivo at 10 mg/kg: 67%
[3]
  inhibition in vivo at 1 mg/kg/hr: 55%
[4]
  inhibition in vivo at 3 mg/kg: 20%
[5]
  inhibition in vivo at 10 mg/kg/hr: 90%
[6]
  inhibition in vivo at 3 mg/kg/hr: 73%

## Cc1nn(CC(=O)N[C@H](C(=O)N2CCC[C@H]2C(=O)N[C@H](C(=O)c2nc3ccccc3o2)C(C)C)C(C)C)c(=O)n(CC(=O)O)c1=O
[1]
  inhibition in vivo at 10 mg/kg: 48%

## CC(C)[C@H](NC(=O)Cn1ccc(=O)n(CC(=O)O)c1=O)C(=O)N1CCC[C@H]1C(=O)N[C@H](C(=O)C(F)(F)F)C(C)C (mixture of isomers)
[3]
  inhibition in vivo at 1 mg/kg/hr: -1.2%
[5]
  inhibition in vivo at 10 mg/kg/hr: 79%
[6]
  inhibition in vivo at 3 mg/kg/hr: 7.6%

## CC(C)[C@H](NC(=O)[C@@H]1CCCN1C(=O)[C@@H](NC(=O)Cn1ccc(=O)n(CC(=O)O)c1=O)C(C)C)C(=O)c1nc2ccccc2o1
[1]
  inhibition in vivo at 10 mg/kg: 66%
[2]
  inhibition in vivo at 30 mg/kg: 97%
[3]
  inhibition in vivo at 1 mg/kg/hr: 50%
[4]
  inhibition in vivo at 3 mg/kg: 24%
[5]
  inhibition in vivo at 10 mg/kg/hr: 93%
[6]
  inhibition in vivo at 3 mg/kg/hr: 62%
